# Results taken from ChEMBL document CHEMBL4270646, “Novel antimalarial chloroquine- and primaquine-quinoxaline 1,4-di-N-oxide hybrids: Design, synthesis, Plasmodium life cycle stage profile, and preliminary toxicity studies” (Eur J Med Chem, 2018).
# pIC50: −log10 of the molar value. Active and inactive are the calls of the source. The calls are words filed in the database; no cut-off is given here.
# What was measured:
# Plasmodium falciparum [1] = assay: Antiplasmodial activity against GFP-harboring Plasmodium falciparum sporozoites infected in human primary hepatocytes assessed as reduction in parasite growth treated every 24 hrs by DAPI staining-based fluorescence microscopic analysis; format: functional, organism-based
# How it was run: (§1)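 Collagen-coated wells seeded with HepG2 (P. berghei), HepG2-CD81 (P. yoelii) or primary human hepatocytes (P. falciparum). Sporozoites added: 5×10^3 to 1×10^4 per well to the cell lines, 2.5×10^4 per well to hepatocytes. Compounds given at infection: top 10 µg/mL plus seven serial dilutions, renewed at 3 h and then every 24 h. Cultures grown 40 h (cell lines) or 8 days (hepatocytes) at 37°C. Methanol-fixed, HSP70 immunolabelled, DAPI counterstained. IC50 from logistic regression; triplicate.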
# Plasmodium yoelii [2] = assay: Antiplasmodial activity against GFP-harboring Plasmodium yoelii sporozoites infected in human HepG2 cells expressing CD81 assessed as reduction in parasite growth treated every 24 hrs by DAPI staining-based fluorescence microscopic analysis; format: functional, organism-based; settings: HepG2, 24 h; how it was run: as §1
# [3] = Genotoxicity in Salmonella typhimurium TA1535 harboring pSK1002 assessed as bacterial survival at 0.001 to 0.063 mg/ml after 4 hrs in absence of Sprague-Dawley rat liver S9 fraction by SOS/umu assay relative to control; format: toxicity, organism-based; settings: salmonella enterica subsp. enterica serovar typhimurium; read-out: Survival
# How it was run: (§2)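 Log-phase S. typhimurium TA1535/pSK1002 (OD600 0.15–0.4) exposed for 4 h at 37°C with shaking, with 10% rat S9 mix or PBS. Eleven twofold dilutions tested from 1 mg/mL final; DMSO as solvent control. A600 read. Survival expressed as % of negative-control A600.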
# Plasmodium berghei [4] = assay: Antiplasmodial activity against GFP-harboring Plasmodium berghei sporozoites infected in human HepG2 cells assessed as reduction in parasite growth treated every 24 hrs by DAPI staining-based fluorescence microscopic analysis; format: functional, organism-based; settings: HepG2, 24 h; how it was run: as §1
# Plasmodium yoelii [5] = assay: Antiplasmodial activity against Plasmodium yoelii 17XNL sporozoites infected in BALB/c mouse assessed as parasite burden at 100 mg/kg, po measured at day 4 by […] (reference value: 0.06%); format: functional
# How it was run: (§3)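 BALB/c mice (6-8 weeks, 20-23 g), n=4 per hybrid group and n=5 per control. Dosed orally at 100 mg/kg (100 µL) on days -1, 0, +1 and +2. Vehicle was DMSO 100%; primaquine diphosphate given at 30 mg/kg daily. On day 0, 5 x 10^3 cryopreserved P. yoelii 17XNL sporozoites injected i.v. Parasitaemia read by Giemsa smear and SYBR Green flow cytometry. Groups compared by Kruskal-Wallis test.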
# Mus musculus [6] = assay: Acute toxicity in BALB/c mouse assessed as behavioral changes at 300 mg/kg, po administered as single dose measured every day for 14 days; format: organism-based; settings: in vivo, 336 h
# How it was run: (§4)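 Female BALB/c mice, 6-8 weeks old, 20-23 g, in groups of three. Single oral dose of 300 or 500 mg/kg; vehicle DMSO 100% given to controls. Mice watched for signs of toxicity for 4 h after dosing. Physical appearance, injury, pain and illness recorded daily for 14 days. Euthanasia in a CO2 chamber on day 14 or earlier if suffering.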
# [7] = Genotoxicity in Salmonella typhimurium TA1535 harboring pSK1002 assessed as bacterial survival at 0.001 to 0.063 mg/ml after 4 hrs in presence of Sprague-Dawley rat liver S9 fraction by SOS/umu assay relative to control; format: toxicity, organism-based; settings: salmonella enterica subsp. enterica serovar typhimurium; read-out: Survival; how it was run: as §2
# Plasmodium yoelii [8] = assay: Antiplasmodial activity against Plasmodium yoelii 17XNL sporozoites infected in BALB/c mouse assessed as decrease in peripheral blood parasite levels at 100 mg/kg, po measured at day 5 by […]; format: functional, organism-based; how it was run: as §3
# [9] = Selectivity index, ratio of CC50 for human HepG2 cells to IC50 for GFP-expressing Plasmodium berghei sporozoites; format: toxicity; settings: read-out: Ratio CC50/IC50
# How it was run: (§5)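 Selectivity index = CC50 (matching cell) / IC50 (matching parasite). Cell–parasite pairs: HepG2-CD81 with P. yoelii, HepG2 with P. berghei, human hepatocytes with P. falciparum.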
# Mus musculus [10] = assay: Acute toxicity in BALB/c mouse assessed as effect on blood urea nitrogen level at 300 to 500 mg/kg, po administered as single dose measured at day 14; format: organism-based; settings: in vivo
# Plasmodium yoelii [11] = assay: Antiplasmodial activity against Plasmodium yoelii 17XNL sporozoites infected in BALB/c mouse assessed as decrease in parasitaemia in blood at 100 mg/kg, po measured at day 4 by […] relative to control; format: functional; set-up: scale not given: the % may be the effect or the level left; how it was run: as §3
# Mus musculus [12] = assay: Acute toxicity in BALB/c mouse assessed as necrosis of liver at 500 mg/kg, po administered as single dose measured at day 14 by haematoxylin and eosin staining based microscopic analysis; format: organism-based; settings: in vivo
# How it was run: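 Female BALB/c mice, groups of three, single oral dose; vehicle DMSO 100% for controls. Mice euthanised with CO2 on day 14, or earlier if suffering. Gross necropsy performed. Spleen, liver and kidney fixed in formaldehyde 37%, stained with haematoxylin and eosin and examined by light microscopy.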
# Mus musculus [13] = assay: Acute toxicity in BALB/c mouse assessed as appearance of clear and bright eyes at 300 to 500 mg/kg, po administered as single dose measured every day for 14 days; format: organism-based; settings: in vivo, 336 h; how it was run: as §4
# Plasmodium berghei [14] = assay: Antiplasmodial activity against GFP-expressing gametocytes of Plasmodium berghei sporozoites in Anopheles stephensi mosquitoes feeded on blood from infected Swiss mouse assessed as reduction in mosquito infection at 100 mg/kg, ip pretreated for 1.5 hrs followed by blood feeding of mosquito and measured at 8 days post mosquitoes infection by fluorescence microscopic method relative to control; format: functional; set-up: scale not given: the % may be the effect or the level left
# How it was run: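 Swiss mice (female, 6 weeks) infected i.p. with PbGFP-infected red cells (200 µL, 3000 parasites/µL). Gametocytes monitored 4 days by Giemsa smear and exflagellation. Hybrid given i.p. at 100 mg/kg in DMSO 1.5 h before A. stephensi fed 1 h on mice with 1% gametocytes. Controls were untreated and DMSO-treated mice. Thirty mosquitoes per group dissected after 8 days. Midgut oocysts counted by fluorescence microscopy against control mosquitoes taken as 100%.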
# [15] = Selectivity index, ratio of CC50 for human HepG2 cells expressing CD81 to IC50 for GFP-expressing Plasmodium yoelii sporozoites; format: toxicity; settings: read-out: Ratio CC50/IC50; how it was run: as §5
# Plasmodium falciparum [16] = assay: Antiplasmodial activity against the multidrug-resistant Plasmodium falciparum […] infected in human red blood cells assessed as reduction in parasite growth after 48 hrs by Hoechst 33342 staining based flow cytometric analysis; format: functional, organism-based
# How it was run: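 Ring-stage cultures (>80% rings) at 1% parasitaemia in A+ human erythrocytes, 2% haematocrit. Medium RPMI 1640 with 10% A+ serum, 37°C, 5% CO2/5% O2. Compounds in DMSO at 1.56–100 µg/mL final, DMSO ≤1%. After 48 h, cells stained with Hoechst 33342 and 1×10^4 counted by flow cytometry. IC50 from logistic dose-response regression; three independent experiments in triplicate.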
# [17] = Selectivity index, ratio of CC50 for human primary hepatocytes to IC50 for GFP-expressing Plasmodium falciparum sporozoites; format: toxicity; settings: read-out: Ratio CC50/IC50; how it was run: as §5
smiles,measurement,setting,value
COc1cc(NC(C)CCCNC(=O)c2c(C)[n+]([O-])c3ccccc3[n+]2[O-])c2ncccc2c1 (configuration not stated),pIC50,Plasmodium falciparum [1],5.27
same,pIC50,Plasmodium yoelii [2],5.86
same,viability at 4 h,[3],> 80%
same,pIC50,Plasmodium berghei [4],5.28
same,Activity,Plasmodium yoelii [5],0%
same,Activity,Mus musculus [6],Non-Toxic
same,viability at 4 h,[7],> 80%
same,Activity,Plasmodium yoelii [8],Active
same,selectivity ratio,[9],7.59
same,Activity,Mus musculus [10],Non-Toxic
same,Activity,Plasmodium yoelii [11],95.97%
same,Activity,Mus musculus [12],Non-Toxic
same,Activity,Mus musculus [13],Non-Toxic
same,Activity,Plasmodium berghei [14],20%
same,selectivity ratio,[15],153
same,pIC50,Plasmodium falciparum [16],4.17
same,selectivity ratio,[17],39.5
